Laboratory results reported in ChEMBL document CHEMBL1123452, “Synthesis and hypolipidemic activities of 5-thienyl-4-oxazoleacetic acid derivatives” (1986).

Columns and labels:
Rattus norvegicus [1] = species: Rattus norvegicus; experiment: Percent decrease in serum cholesterol (Cho) after 7 days at 0.05 percent in the diet of SD male rats in comparison to control animals; type: functional
Outline: (§1)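 Normal SD male rats, five per group. Compound mixed into CE-2 powder diet at 50 mg/100 g (mg %), fed ad libitum for 7 days; controls received plain CE-2 powder. Total serum cholesterol measured by the Zak method and triglyceride by the Van Handel method after the feeding period. Activity expressed as percent depression versus the control-group mean. Single experiments.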

Rattus norvegicus [2] = species: Rattus norvegicus; experiment: Percent decrease in triglyceride (TG) after 7 days at 0.05 percent in the diet of SD male rats in comparison to control animals; type: functional; outline: as §1

| Compound | Reduction (Rattus norvegicus [1]) [%] | Reduction (Rattus norvegicus [2]) [%] |
| --- | --- | --- |
| CCCCCOC(=O)Cc1nc(-c2ccccc2)oc1-c1ccsc1 | 20 | 30 |
| CCCCCOC(=O)Cc1nc(-c2ccc(F)cc2)oc1-c1ccsc1 | 13 | 20 |
| CCCCCCCCOC(=O)Cc1nc(-c2ccc(F)cc2)oc1-c1ccsc1 | 12 | 13 |
| CCOC(=O)Cc1nc(-c2ccc(Br)cc2)oc1-c1ccc(F)cc1 | 12 | -5 |
| O=C(OCc1nc(-c2ccc(F)cc2)oc1-c1ccsc1)c1cccnc1 | 0 | 17 |
| CCOC(=O)Cc1nc(-c2ccc(C)cc2)oc1-c1cccs1 | 9 | -14 |
| CCOC(=O)Cc1nc(-c2ccccc2)oc1-c1cccs1 | 11 | 7 |
| O=C(O)Cc1nc(-c2ccc(Cl)c(Cl)c2)oc1-c1ccsc1 | 9 | 34 |
| CCOC(=O)Cc1nc(-c2ccc(Cl)cc2)oc1-c1ccc(Br)s1 | 0 | 20 |
| NC(=O)Cc1nc(-c2ccc(F)cc2)oc1-c1ccsc1 | 19 | 13 |
| O=C(O)Cc1nc(-c2ccsc2)oc1-c1ccc(F)cc1 | 13 | 31 |
| O=C(O)Cc1nc(-c2ccc(Br)cc2)oc1-c1ccccc1 | 4 | -14 |
| O=C(O)Cc1nc(-c2ccccc2)oc1-c1ccsc1 | 15 | 41 |
| COC(=O)Cc1nc(-c2ccc(Cl)cc2)oc1-c1ccsc1 | 14 | 29 |
| CCN(CC)C(=O)Cc1nc(-c2ccc(F)cc2)oc1-c1ccsc1 | -2 | 2 |
| CCOC(=O)Cc1nc(-c2ccc(C)cc2)oc1-c1ccsc1 | 5 | 4 |
| CCOC(=O)Cc1nc(-c2ccc(C)cc2)oc1-c1ccccc1 | 5 | -18 |
| CC(C)OC(=O)Cc1nc(-c2ccc(Cl)cc2)oc1-c1ccsc1 | 9 | 29 |
| O=C(O)Cc1nc(-c2ccccc2)oc1-c1ccccc1 | 6 | 20 |
| COc1ccc(-c2nc(CC(=O)O)c(-c3ccsc3)o2)cc1 | 3 | 26 |
| CCCCCOC(=O)Cc1nc(-c2ccc(Cl)cc2)oc1-c1ccsc1 | 19 | 45 |
| O=C(O)Cc1nc(-c2ccccc2Cl)oc1-c1ccsc1 | 1 | 22 |
| CCCCOC(=O)Cc1nc(-c2ccc(Cl)cc2)oc1-c1ccsc1 | 22 | 17 |
| CCOC(=O)Cc1nc(-c2ccc(F)cc2)oc1-c1cccs1 | 17 | 31 |
| CCOC(=O)Cc1nc(-c2ccc(Cl)cc2)oc1-c1cccs1 | 15 | -10 |
| OCc1nc(-c2ccc(F)cc2)oc1-c1ccsc1 | -10 | -34 |

| Compound | Reduction (Rattus norvegicus [1]) [%] | Reduction (Rattus norvegicus [2]) [%] |
| --- | --- | --- |
| CCCCNC(=O)Cc1nc(-c2ccc(F)cc2)oc1-c1ccsc1 | -8 | 13 |
| CCOC(=O)Cc1nc(-c2ccc(F)cc2)oc1-c1ccccc1 | 3 | -4 |
| O=C(O)Cc1nc(-c2ccc(Cl)cc2)oc1-c1ccccc1 | 6 | 14 |
| O=C(O)Cc1nc(-c2ccc(F)cc2)oc1-c1cccs1 | 17 | 27 |
| O=C(OCCc1nc(-c2ccc(F)cc2)oc1-c1ccsc1)c1cccnc1 | -2 | 3 |
| CCOC(=O)Cc1nc(-c2ccc(F)cc2)oc1-c1ccc(F)cc1 | 7 | 39 |
| CCOC(=O)Cc1nc(-c2ccc(OC)cc2)oc1-c1ccccc1 | 0 | 15 |
| CCOC(=O)Cc1nc(-c2ccc(Cl)cc2)oc1-c1ccccc1 | 7 | -12 |
| O=C(O)Cc1nc(-c2ccc(F)cc2)oc1-c1ccsc1 | 23 | 39 |
| C=CCOC(=O)Cc1nc(-c2ccc(Cl)cc2)oc1-c1ccsc1 | 11 | 39 |
| CCOC(=O)Cc1nc(-c2ccc(Br)cc2)oc1-c1ccccc1 | 10 | -7 |
| Cc1ccc(-c2nc(CC(=O)O)c(-c3ccsc3)o2)cc1 | 9 | 14 |
| CCOC(=O)CCc1nc(-c2ccc(Cl)cc2)oc1-c1ccsc1 | 0 | 34 |
| CCOC(=O)Cc1nc(-c2ccccc2Cl)oc1-c1ccsc1 | -5 | 15 |
| O=C(O)c1ncoc1-c1ccccc1 | 2 | 11 |
| CCCCCCCCCCCCCCCCCCOC(=O)Cc1nc(-c2ccc(F)cc2)oc1-c1ccsc1 | 18 | 26 |
| CCOC(=O)Cc1nc(-c2ccc(F)cc2)oc1-c1ccsc1 | 19 | 41 |
| CCOC(=O)C(C)c1nc(-c2ccc(F)cc2)oc1-c1ccsc1 (configuration not stated) | 6 | 19 |
| CCOC(=O)Cc1nc(-c2ccsc2)oc1-c1ccc(F)cc1 | 11 | 15 |
| CCOC(=O)Cc1nc(-c2ccc(OC)cc2)oc1-c1ccsc1 | 4 | 0 |
| O=C(O)Cc1nc(-c2ccc(Cl)cc2)oc1-c1cccs1 | 16 | 38 |
| O=C(Cc1nc(-c2ccc(Cl)cc2)oc1-c1ccsc1)OCc1cccnc1 | 13 | 3 |
| NC(=O)Cc1nc(-c2ccccc2)oc1-c1ccsc1 | 20 | 3 |
| CCOC(=O)c1nc(-c2ccccc2)oc1-c1ccccc1 | 9 | -30 |
| O=C(O)Cc1nc(-c2ccccc2)oc1-c1cccs1 | -4 | 28 |
| CCCCCCCCCCCCOC(=O)Cc1nc(-c2ccc(F)cc2)oc1-c1ccsc1 | 18 | 34 |

| Compound | Reduction (Rattus norvegicus [1]) [%] | Reduction (Rattus norvegicus [2]) [%] |
| --- | --- | --- |
| O=C(O)Cc1nc(-c2cccc(Cl)c2)oc1-c1ccsc1 | 7 | 38 |
| CCOC(=O)Cc1nc(-c2ccc(Cl)cc2)oc1-c1ccc(F)cc1 | 22 | 3 |
| CCOC(=O)Cc1nc(-c2cccc(Cl)c2)oc1-c1ccsc1 | 8 | 61 |
| CC(C)OC(=O)Cc1nc(-c2ccc(F)cc2)oc1-c1ccsc1 | 8 | 27 |
| O=C(O)CCc1nc(-c2ccc(Cl)cc2)oc1-c1ccsc1 | 5 | 51 |
| O=C(O)Cc1nc(-c2ccc(Cl)cc2)oc1-c1ccsc1 | 16 | 43 |
| CCOC(=O)Cc1nc(-c2ccc(Cl)c(Cl)c2)oc1-c1ccsc1 | 14 | 17 |
| CCOC(=O)Cc1nc(-c2cc(OC)c(OC)c(OC)c2)oc1-c1ccccc1 | 0 | -19 |
| O=C(Cc1nc(-c2ccc(Cl)cc2)oc1-c1ccsc1)OCC(O)CO (configuration not stated) | 15 | 43 |
| Cc1ccc(-c2oc(-c3ccc(Cl)cc3)nc2CC(=O)O)s1 | 9 | -4 |
| CC(C(=O)O)c1nc(-c2ccc(F)cc2)oc1-c1ccsc1 (configuration not stated) | 6 | 40 |
| CCc1nc(-c2ccc(F)cc2)oc1-c1ccsc1 | -4 | 20 |
| CCCCOC(=O)Cc1nc(-c2ccc(F)cc2)oc1-c1ccsc1 | 20 | 19 |
| COC(=O)c1nc(-c2ccc(F)cc2)oc1-c1ccsc1 | 5 | 16 |
| CCCCOC(=O)Cc1nc(-c2ccccc2)oc1-c1ccsc1 | 15 | 21 |
| CCOC(=O)Cc1nc(-c2ccccc2)oc1-c1ccccc1 | 13 | 6 |
| CCOC(=O)Cc1nc(-c2ccc(Cl)cc2)oc1-c1ccsc1 | 16 | 47 |
| C=CCc1nc(-c2ccc(F)cc2)oc1-c1ccsc1 | -2 | 3 |
| CCOC(=O)Cc1nc(-c2ccccc2)oc1-c1ccsc1 | 15 | 41 |
| CCOC(=O)Cc1nc(-c2ccc(Cl)cc2)oc1-c1ccc(C)s1 | 4 | 39 |
| CCNC(=O)Cc1nc(-c2ccc(F)cc2)oc1-c1ccsc1 | -5 | 23 |
| NC(=O)Cc1nc(-c2ccc(Cl)cc2)oc1-c1ccsc1 | 16 | 12 |
| OCCc1nc(-c2ccc(F)cc2)oc1-c1ccsc1 | 4 | 1 |
| CCOC(=O)C(C)(C)Oc1ccc(Cl)cc1 [CLOFIBRATE] | 15 | 16 |
